Laboratory results: ChEMBL document CHEMBL1687826, “Flow cytometry as a tool to determine the effects of cell wall-active antibiotics on vancomycin-susceptible and -resistant Enterococcus faecalis strains” (Antimicrob Agents Chemother, 2011)
Activity calls are given as the source filed them. The rule behind the calls is not given here.

Columns and labels:
[1] = test system: Enterococcus faecalis; experiment: Drug uptake in vancomycin-susceptible Enterococcus faecalis JH2-2 assessed as red-fluorescent bacteria at 1 times MIC after 1 hr by confocal microscopy
[2] = test system: Enterococcus faecalis; experiment: Drug uptake in vancomycin[…]-type Enterococcus faecalis BM4316 assessed as red-fluorescent bacteria at 1 times MIC after 1 hr by confocal microscopy
[3] = test system: Enterococcus faecalis; experiment: Drug uptake in vancomycin[…]-type Enterococcus faecalis BM4275 assessed as red-fluorescent bacteria at 1 times MIC after 1 hr by confocal microscopy
[4] = test system: Enterococcus faecalis; experiment: Antibacterial activity against vancomycin-susceptible Enterococcus faecalis JH2-2 assessed as increase in cell size at 0.25 times MIC after 30 to 90 mins by flow cytometric analysis relative to control; format: functional, organism-based
Outline: (§1)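 10^5 CFU/ml exponential cells in BHI, 37°C, exposed to 0.25× or 1× MIC (daptomycin with 50 μg/ml free Ca2+) for 30, 60, 90 min, then diluted to ca. 10^4 CFU/ml in PBS. Flow cytometry forward scatter, log amplifiers, 5,000 events; % increase in size versus untreated control, triplicate, mean ± SD; Kruskal-Wallis then Mann-Whitney.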

[5] = test system: Enterococcus faecalis; experiment: Antibacterial activity against […] Enterococcus faecalis BM4316 assessed as increase in cell size at 0.25 times MIC after 30 to 90 mins by flow cytometric analysis relative to control; format: functional, organism-based
Outline: as §1

[6] = test system: Enterococcus faecalis; experiment: Antibacterial activity against […] Enterococcus faecalis BM4316 assessed as membrane potential/size ratio at 0.25 to 1 times MIC after 1 hr […]; format: functional, organism-based
[7] = test system: Enterococcus faecalis; experiment: Antibacterial activity against […] Enterococcus faecalis BM4275 assessed as membrane potential/size ratio at 0.25 to 1 times MIC after 1 hr […]; format: functional, organism-based
[8] = test system: Enterococcus faecalis; experiment: Antibacterial activity against vancomycin-susceptible Enterococcus faecalis JH2-2 assessed as decrease in bacterial count at 4 times MIC after 180 mins using BHI broth; format: functional, organism-based
Outline: (§2)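 Exponential-phase suspension (10^5 CFU/ml) in BHI, 37°C, exposed to 4× MIC for 180 min alongside antibiotic-free control; daptomycin medium carried 50 μg/ml free Ca2+. Survivors counted on BHI agar; value is mean difference in log10 CFU/ml with versus without antibiotic, 4 independent experiments, mean ± SD.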

[9] = test system: Enterococcus faecalis; experiment: Antibacterial activity against […] Enterococcus faecalis BM4316 assessed as decrease in bacterial count at 4 times MIC after 180 mins using BHI broth; format: functional, organism-based
Outline: as §2

[10] = test system: Enterococcus faecalis; experiment: Antibacterial activity against […] Enterococcus faecalis BM4275 assessed as decrease in bacterial count at 4 times MIC after 180 mins using BHI broth; format: functional, organism-based
Outline: as §2

[11] = test system: Enterococcus faecalis; experiment: Antibacterial activity against vancomycin-susceptible Enterococcus faecalis JH2-2 assessed as membrane potential/size ratio at 0.25 to 1 times MIC after 1 hr by flow cytometry
[12] = test system: Enterococcus faecalis; experiment: Antibacterial activity against […] Enterococcus faecalis BM4316 assessed as dismorphic bacterial chains at 1 times MIC after 1 hr by confocal microscopy
[13] = test system: Enterococcus faecalis; experiment: Antibacterial activity against […] Enterococcus faecalis BM4275 assessed as dismorphic bacterial chains at 1 times MIC after 1 hr by confocal microscopy
[14] = test system: Enterococcus faecalis; experiment: Antibacterial activity against vancomycin-susceptible Enterococcus faecalis JH2-2 assessed as dismorphic bacterial chains at 1 times MIC after 1 hr using BacLight Live/Dead kit by confocal microscopy
[15] = test system: Enterococcus faecalis; experiment: Antibacterial activity against vancomycin-susceptible Enterococcus faecalis JH2-2 using BHI broth by macrodilution method; format: functional
Outline: (§3)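 Macrodilution per CLSI in BHI broth at 37°C, with 50 μg/ml free Ca2+ for daptomycin; MIC read as lowest concentration with no growth after 1 day.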

[16] = test system: Enterococcus faecalis; experiment: Antibacterial activity against […] Enterococcus faecalis BM4316 using BHI broth by macrodilution method; format: functional
Outline: as §3

[17] = test system: Enterococcus faecalis; experiment: Antibacterial activity against […] Enterococcus faecalis BM4275 using BHI broth by macrodilution method; format: functional
Outline: as §3

[18] = test system: Enterococcus faecalis; experiment: Antibacterial activity against vancomycin-susceptible Enterococcus faecalis JH2-2 assessed as increase in cell size at 1 times MIC after 30 to 90 mins by flow cytometric analysis relative to control; format: functional, organism-based
Outline: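 Exponentially growing cells at 10^5 CFU/ml in BHI broth at 37°C were exposed to 0.25× or 1× MIC and sampled at 30, 60 and 90 min. Untreated controls were run alongside. Cells were diluted to ca. 10^4 CFU/ml in PBS and gated on log forward scatter for 5,000 events. Runs were in triplicate, reported as mean % size increase versus control.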

[19] = test system: Enterococcus faecalis; experiment: Antibacterial activity against […] Enterococcus faecalis BM4275 assessed as increase in cell size at 0.25 times MIC after 30 to 90 mins by flow cytometric analysis relative to control; format: functional, organism-based
Outline: as §1

[20] = test system: Enterococcus faecalis; experiment: Antibacterial activity against […] Enterococcus faecalis BM4316 assessed as increase in cell size at 1 times MIC after 30 to 90 mins by flow cytometric analysis relative to control; format: functional, organism-based
Outline: as §1

[21] = test system: Enterococcus faecalis; experiment: Antibacterial activity against […] Enterococcus faecalis BM4275 assessed as increase in cell size at 1 times MIC after 30 to 90 mins by flow cytometric analysis relative to control; format: functional, organism-based
Outline: as §1

[22] = test system: Enterococcus faecalis; experiment: Antibacterial activity against vancomycin-susceptible Enterococcus faecalis JH2-2 assessed as change in CFU count at 1 times MIC after 30 to 90 mins; format: functional, organism-based
Outline: (§4)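 Exponentially growing cells, 10^5 CFU/ml in BHI at 37°C, exposed to 1× MIC antibiotic (daptomycin medium with 50 μg/ml free Ca2+) for 30, 60 and 90 min; viable counts by enumeration on BHI agar.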

[23] = test system: Enterococcus faecalis; experiment: Antibacterial activity against […] Enterococcus faecalis BM4316 assessed as change in CFU count at 1 times MIC after 30 to 90 mins; format: functional, organism-based
Outline: as §4

[24] = test system: Enterococcus faecalis; experiment: Antibacterial activity against […] Enterococcus faecalis BM4275 assessed as change in CFU count at 1 times MIC after 30 to 90 mins; format: functional, organism-based
Outline: as §4

[25] = test system: Staphylococcus aureus; experiment: Antibacterial activity against Staphylococcus aureus ATCC 29213 assessed as cells with altered cell wall morphology at 8 times MIC after 60 mins; format: functional

| SMILES | Drug uptake [1] | Drug uptake [2] | Drug uptake [3] | Activity [4] | Activity [5] | Activity [6] | Activity [7] | Activity [8] | Activity [9] | Activity [10] | Activity [11] | Activity [12] | Activity [13] | Activity [14] | Activity [15] [µg/mL] | Activity [16] [µg/mL] | Activity [17] [µg/mL] | Activity [18] | Activity [19] | other results |
| --- | --- | --- | --- | --- | --- | --- | --- | --- | --- | --- | --- | --- | --- | --- | --- | --- | --- | --- | --- | --- |
| CN[C@H](CC(C)C)C(=O)N[C@H]1C(=O)N[C@@H](CC(N)=O)C(=O)N[C@H]2C(=O)N[C@H]3C(=O)N[C@H](C(=O)N[C@H](C(=O)O)c4cc(O)cc(O)c4-c4cc3ccc4O)[C@H](O)c3ccc(c(Cl)c3)Oc3cc2cc(c3O[C@@H]2O[C@H](CO)[C@@H](O)[C@H](O)[C@H]2O[C@H]2C[C@](C)(NCCCCNc3cc(C(F)(F)F)nc4cc(Cl)ccc34)[C@H](O)[C@H](C)O2)Oc2ccc(cc2Cl)[C@H]1O [listing 1 of 2 here] | Active | Active | Active | – | – | – | – | – | – | – | – | – | – | – | – | – | – | – | – | – |
| CN[C@H](CC(C)C)C(=O)N[C@H]1C(=O)N[C@@H](CC(N)=O)C(=O)N[C@H]2C(=O)N[C@H]3C(=O)N[C@H](C(=O)N[C@@H](C(=O)O)c4cc(O)cc(O)c4-c4cc3ccc4O)[C@H](O)c3ccc(c(Cl)c3)Oc3cc2cc(c3O[C@@H]2O[C@H](CO)[C@@H](O)[C@H](O)[C@H]2O[C@H]2C[C@](C)(NCCCCNc3cc(C(F)(F)F)nc4cc(Cl)ccc34)[C@H](O)[C@H](C)O2)Oc2ccc(cc2Cl)[C@H]1O | – | – | – | Active | Active | inactive | inactive | Active | Active | Active | inactive | inactive | inactive | inactive | – | – | – | – | – | – |
| CN[C@H](CC(C)C)C(=O)N[C@H]1C(=O)N[C@@H](CC(N)=O)C(=O)N[C@H]2C(=O)N[C@H]3C(=O)N[C@H](C(=O)N[C@H](C(=O)O)c4cc(O)cc(O)c4-c4cc3ccc4O)[C@H](O)c3ccc(c(Cl)c3)Oc3cc2cc(c3O[C@@H]2O[C@H](CO)[C@@H](O)[C@H](O)[C@H]2O[C@H]2C[C@](C)(NCCCCNc3cc(C(F)(F)F)nc4cc(Cl)ccc34)[C@H](O)[C@H](C)O2)Oc2ccc(cc2Cl)[C@H]1O [listing 2 of 2 here] | – | – | – | – | – | – | – | – | – | – | – | – | – | – | 0.5 | 4 | 2 | – | – | – |
| CN[C@H](CC(C)C)C(=O)N[C@H]1C(=O)N[C@@H](CC(N)=O)C(=O)N[C@H]2C(=O)N[C@H]3C(=O)N[C@H](C(=O)N[C@H](C(=O)O)c4cc(O)cc(O)c4-c4cc3ccc4O)[C@H](O)c3ccc(c(Cl)c3)Oc3cc2cc(c3O[C@@H]2O[C@H](CO)[C@@H](O)[C@H](O)[C@H]2O[C@H]2C[C@](C)(N)[C@H](O)[C@H](C)O2)Oc2ccc(cc2Cl)[C@H]1O [VANCOMYCIN] | Active | Active | Active | Active | – | inactive | inactive | Active | Active | Active | inactive | inactive | inactive | inactive | 4 | 512 | 256 | Active | – | – |
| CCCCCCCCCC(=O)N[C@@H](Cc1c[nH]c2ccccc12)C(=O)N[C@H](CC(N)=O)C(=O)N[C@@H](CC(=O)O)C(=O)N[C@@H]1C(=O)NCC(=O)N[C@@H](CCCN)C(=O)N[C@@H](CC(=O)O)C(=O)N[C@H](C)C(=O)N[C@@H](CC(=O)O)C(=O)NCC(=O)N[C@H](CO)C(=O)N[C@@H]([C@H](C)CC(=O)O)C(=O)N[C@@H](CC(=O)c2ccccc2N)C(=O)O[C@@H]1C | Active | Active | Active | Active | Active | inactive | inactive | Active | Active | Active | inactive | Active | Active | Active | 2 | 2 | 2 | Active | Active | Activity [20]: Active; Activity [21]: Active; Activity [22]: Active; Activity [23]: Active; Activity [24]: Active; Activity [25]: >90% |
| CCCCCCCCCCNCCN[C@@]1(C)C[C@H](O[C@H]2[C@H](Oc3c4cc5cc3Oc3ccc(cc3Cl)[C@@H](O)[C@@H](NC(=O)[C@@H](CC(C)C)NC)C(=O)N[C@@H](CC(N)=O)C(=O)N[C@H]5C(=O)N[C@H]3C(=O)N[C@H](C(=O)N[C@H](C(=O)O)c5cc(O)c(CNCP(=O)(O)O)c(O)c5-c5cc3ccc5O)[C@H](O)c3ccc(c(Cl)c3)O4)O[C@H](CO)[C@@H](O)[C@@H]2O)O[C@@H](C)[C@H]1O [TELAVANCIN] | Active | Active | Active | Active | Active | inactive | inactive | Active | Active | Active | inactive | inactive | inactive | inactive | 1 | 4 | 1 | – | Active | – |
